Assay outcomes as filed in PubChem.
In the library only some 2.6% were active in any assay of this set; here they are far more common.
PGE2 EP2 inh: EP2 receptor (human) inhibition | P43116 | 260,000 tested, 0.52% active | AID 1422 | C6 glioma cells expressing human EP2, cAMP TR-FRET; cells stimulated with saturating PGE2 | inhibition, % at 25 µM;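 active means percent inhibition above 40 after rounding to a whole number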;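 further: rat C6 glioma host cells with rolipram phosphodiesterase inhibitor present; the protocol text gives 20 µM as final concentration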
MC4R barr agon: human MC4R agonism via beta-arrestin; 360,000 tested, 0.98% active; AID 540308; P32245; U2OS MC4R beta-arrestin complementation, luminescence; percent of melanotan II response, DMSO zero; activation, % at 8.9 µM;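 active means activation above a per-plate cutoff, the mean activation of sample wells on that plate plus 3 SD, cut at about 8% in these data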
Target sequence (P32245 whole entry, looked up): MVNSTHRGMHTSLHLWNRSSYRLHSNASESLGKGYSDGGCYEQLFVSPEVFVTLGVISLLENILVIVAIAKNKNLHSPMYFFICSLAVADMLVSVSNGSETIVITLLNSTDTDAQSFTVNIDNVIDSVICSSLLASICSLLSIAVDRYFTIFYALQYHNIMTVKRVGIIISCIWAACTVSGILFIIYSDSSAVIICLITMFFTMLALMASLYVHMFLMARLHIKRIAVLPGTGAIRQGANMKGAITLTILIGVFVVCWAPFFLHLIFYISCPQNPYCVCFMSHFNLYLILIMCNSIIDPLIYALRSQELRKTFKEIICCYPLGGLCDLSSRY
EP2 modulator: EP2 receptor (human) modulation; P43116; EP2-expressing cells, cAMP HTRF FRET, PGE2 co-stimulation; induction, % at 25 µM; 260,000 tested, 0.83% active; AID 940;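 active means compounds whose cAMP rise, as percent of the full-agonist control response, exceeds 60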;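 further: rat C6 glioma line stably carrying human EP2 under a CMV promoter; the protocol text gives 20 µM as final concentration; 100% = response of wells given 1 µM PGE2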
T cell HTS: T cell immune modulation candidate; 2C CD8+ T cell-vesicle binding, flow cytometry; active compounds read low; response (vesicle binding), % at 7 µM; 330,000 tested, 0.068% active; AID 2052;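 active means response, share of CD8 T cells binding vesicles, and their 90th percentile fluorescence all below set limits, cut at about 80% in these data, passing the limit was not always enough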;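 further: values below 100% mean blocked vesicle binding to the CD8+ T cells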
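System: murine 2C transgenic CD8+ T lymphocytes; also added: QL9-loaded Drosophila micro-vesicles; times: binding 1.5 h at 37 °C; measured by: flow cytometry, PE anti-B7-1 (FL2) versus Alexa647 anti-CD8 (FL8), PFA-fixed; control set: Peptide-free naked vesicles (low) and QL9 vesicles with 0.7% DMSO vehicle (high)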
MC4R antag cAMP: human MC4R antagonism in cAMP assay | P32245 | MC4R-expressing cells, MTII-stimulated cAMP, LANCE TR-FRET | inhibition, % at 6.5 µM | 360,000 tested, 0.48% active;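 active means inhibition above its plate's cutoff, the mean of tested wells on that plate plus 3 SD, cut at about 29% in these data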;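 further: 0% = Melanotan II alone and 100% = Melanotan II plus saturating MCL0020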
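System – human MC4R-expressing U2OS cells · Also added – Melanotan II · Dosing – one concentration, 6.5 µM nominal · Timing – 30-min compound, 1-h challenge, 1-h detection, room temperature · Measured by – Eu-cAMP/anti-cAMP TR-FRET, emission 671 nm · Replicates – singlicate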
Exocytosis inh: lytic granule exocytosis inhibition. inhibition, % at 10 µM. TALL-104 LAMP-1 surface exposure, flow cytometry; cells stimulated with thapsigargin and PMA. 360,000 tested, 0.66% active;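 active means inhibition above about 55%, limit read from the data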
EP2 confirm: EP2 receptor cAMP induction, counter-screens negative | shares compounds with EP2 modulator | calls only at 20 µM (by protocol) | 1,300 tested, 47% active | AID 1080 | C6 glioma EP2 cells, cAMP HTRF induction; plus low (about EC15) PGE2 agonist;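 active means cAMP induction above 50% in the main assay while under 30% in all four parallel counter assays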;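 further: rat C6 glioma cells stably expressing human EP2 receptor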
An asterisk follows results filed as active; i = inactive; · = not tested or not shown; + = active, no number; ! = not confirmed by another sample.

SMILES	PGE2 EP2 inh	MC4R barr agon	EP2 modulator	T cell HTS	MC4R antag cAMP	Exocytosis inh	EP2 confirm
O=C(OCc1ccc(Cl)cc1)c1ccccc1C(=O)c1ccccc1	3	-3	70*	249	1	-1	+
Cc1ccc2c(c1)N(CC(=O)N1CCCC1)C(=O)CO2	·	-1	·	225	-5	-3	·
COc1ccc(C2=Nn3c(nnc3-c3ccc(OC)cc3)SC2)cc1	5	-1	92*	807	-33	3	+
CC(C)OCCCNCc1cc2c(C(C)(C)C)nn(-c3ccccc3)c2[nH]c1=O	7	·	-19	·	·	·	·
Cc1nc2ccccc2c(=O)n1NC(=O)COc1ccccc1	16	-1	0	352	6	7	·
S=C(Nc1ccccc1Cl)N(Cc1ccccc1)Cc1ccccn1	3	0	76*	327	19	5	+
Cc1nc(N2N=C(c3ccc(Cl)cc3)CC2c2ccco2)sc1C(=O)N(C)C (configuration not stated)	5	-1	72*	732	16	-2	+
CN(c1ccccc1)S(=O)(=O)c1cccc(NC(=O)CN2CCc3ccccc3C2)c1	5	-1	-6	299	8	8	·
O=C(O)[C@@H]1[C@H](C(=O)O)[C@@H](C(=O)O)C[C@H]1C(=O)O	13	·	61*	·	·	·	i
Cc1sc(NC(=O)c2ccccc2F)c(CN2CCCCC2C)c1C (configuration not stated)	10	0	79*	291	7	11	+
Cc1sc2ncnc(SCc3ccco3)c2c1C	9	0	64*	428	-7	14	+
Cc1cc(=O)[nH]c2ccc(Cl)cc12	10	-1	13	321	-1	-3	·
CCCCN1C=C(C(=O)OC)C(c2ccccc2Cl)C(C(=O)OC)=C1	1	-4	69*	197	10	3	+
Cc1ccc2cc(CCNC(=O)C(=O)c3c[nH]c4ccccc34)c(=O)[nH]c2c1	4	1	-56	138	1	-15	·
CCC(c1nnnn1C(C)(C)C)N1CCN(C(=O)c2ccco2)CC1 (configuration not stated)	16	-1	-12	434	2	-4	·
COc1ccc(CNC(=O)c2nc(S(=O)(=O)Cc3ccccc3)ncc2Cl)cc1	·	-3	·	i	13	-26	·
NC(=O)C1CCN(C(=O)C(=O)c2cn(CC(=O)N3CCCC3)c3ccccc23)CC1	·	-2	·	427	2	-2	·
N#CCSc1nc(-c2ccccc2)c2cc(Cl)ccc2n1	7	0	60	367	6	-3	·
O=C(NNC(=S)NC(=O)c1ccccc1[N+](=O)[O-])c1ccc(Cl)cc1Cl	6	-2	3	108	11	-3	·
COc1ccccc1N1C(=O)CC(Sc2nccc(C)n2)C1=O (configuration not stated)	8	-2	12	222	-11	-3	·
O=C(CSc1nc2ccccc2o1)Nc1cc(C(F)(F)F)ccc1N1CCOCC1	17	-2	80*	394	0	1	+
Cc1cc(C)c(S(=O)(=O)N2CCN(C(=O)c3cc4ccccc4o3)CC2)c(C)c1	·	1	·	·	4	0	·
COc1ccc(OC(=O)c2cccc([N+](=O)[O-])c2)c(C(=O)/C=C/c2cccs2)c1	11	-1	77*	263	7	2	i
COc1ccccc1OCCCOc1c(C)cc(C)cc1Br	22	1	14	261	3	-4	·
CCn1c2ccccc2c2nc3ccccc3nc21	6	3	62*	272	-8	1	i
SMILES	PGE2 EP2 inh	MC4R barr agon	EP2 modulator	T cell HTS	MC4R antag cAMP	Exocytosis inh	EP2 confirm
N/C(CSc1nc(-c2ccccc2)c(-c2ccccc2)o1)=N\O	7	0	67*	206	6	-3	+
CCCc1cc(-c2nc(N)ncc2-c2ccc3c(c2)OCCCO3)c(O)cc1OC	9	4	88*	192	13	31	+
O=c1cc(N2CCCCC2)c(-c2ccccc2)nn1Cc1ccccc1Cl	3	-1	70*	454	9	6	+
Oc1c(CN2CCN(c3ccccc3)CC2)cc(Br)c2cccnc12	41*!	-3	15	67	9	53	·
O=c1oc2c3c4c(cc2c(C(F)(F)F)c1CCN1CCOCC1)CCCN4CCC3	9	-3	73*	504	2	-1	i
Cc1oc(-c2ccc(Cl)cc2)nc1CS(=O)CC(=O)NCc1ccco1 (configuration not stated)	·	-1	·	223	5	0	·
Cc1ccc(C2CC(C(F)(F)F)n3nc(C(=O)Nc4c(C)n(C)n(-c5ccccc5)c4=O)cc3N2)cc1 (configuration not stated)	1	1	0	399	13	-2	·
Nc1nc(Cc2ccccc2)nc(Cc2ccccc2)c1-c1ccccc1	39	·	67*	·	·	·	i
COC(=O)c1cc2occc2n1Cc1cccc(C)c1	3	-2	76*	394	-9	4	+
O=C(COc1cc(Cl)c(Cl)cc1Cl)Nc1ccncc1	5	3	-4	335	16	-1	·
CCOC(=O)c1sc2nc(C)nc(N3CCN(c4ncccn4)CC3)c2c1C	9	0	67*	434	3	-7	i
COCC(=O)N(C)CC1CCCN(CCc2ccccc2OC)C1 (configuration not stated)	·	0	·	240	-3	3	·
CCc1ccc(C2=Nn3c(nnc3-c3cccs3)SC2)cc1	15	-1	89*	565	11	4	+
CC(C)CC(N)c1csc(Nc2ccc(S(C)(=O)=O)cc2)n1 (configuration not stated)	·	0	·	·	8	-4	·
CCCC(c1nnnn1C1CCCC1)N(Cc1ccco1)Cc1cc2cc(C)cc(C)c2[nH]c1=O (configuration not stated)	16	·	20	·	·	·	·
CCC(=O)N1CCN(c2nc(-c3ccccc3)c3c(c2C#N)CCCC3)CC1	14	-2	81*	300	11	3	i
O=Cc1ccc(N2CCCC2)c([N+](=O)[O-])c1	5	-2	-2	112	6	-2	·
Cc1ccc[n+](CC(=O)Nc2cc(C(F)(F)F)ccc2Cl)c1	10	2	21	520	9	0	·
CC1CCCCC1NC(=O)NC(=O)CCl (configuration not stated)	7	-3	-36	265	15	0	·
